Measured values gathered from unrelated publications.
Each line is one published result; the experiments were not run side by side.
Read-out: enzyme activity
Action: inhibitor
HIPK4: Homeodomain-interacting protein kinase 4 (HIPK4, Homo sapiens, UniProt Q8NE63)
MARK2: Serine/threonine-protein kinase MARK2 (MARK2, Homo sapiens, UniProt Q7KZI7)
TcPGFS: TcPGFS (Trypanosoma cruzi, UniProt Q8I6L9)

O=C(O)c1ccc2c(c1)nc(NCCc1cccc(F)c1)c1ccncc12 — remaining activity (HIPK4; radiometric; 1 µM): -10%
COc1cc(Cl)c(C(=O)N[C@@H](CN[C@H]2CC[C@@H](N)CC2)Cc2ccc(C#N)cc2)cc1-c1ccc(CN[C@H](C)c2ccc(C)cc2)o1 — remaining activity (Cyclin-dependent kinase-like 2 (CDKL2, Homo sapiens, UniProt Q92772); 1 µM): 93%
O=C(O)c1ccc2c(c1)nc(Nc1ccc(Cl)cc1)c1ncncc12 — remaining activity (HIPK4; radiometric; 1 µM): 62%
Cc1nn(CC(F)(F)F)cc1Nc1nccc(NCc2ccc(S(N)(=O)=O)cc2)n1 — remaining activity (MARK2; radiometric; 1 µM): 108%
Cc1ccc(C(=O)Nc2ccc(CN3CCN(C)CC3)c(C(F)(F)F)c2)cc1C#Cc1cnc2cccnn12 — remaining activity (Wee1-like protein kinase 2 (WEE2, Homo sapiens, UniProt P0C1S8); 23.5 nM): 96%
O=C(O)c1ccc2c(c1)nc(Nc1ccc(Cl)cc1)c1ccncc12 — remaining activity (HIPK4; radiometric; 1 µM): 116%
CC1(C)CCC2=C(O1)c1ccccc1C(=O)C2=O — remaining activity (TcPGFS; 200 µM): 86%
CCCOc1ccc(OC)c(F)c1C(=O)c1ccc(C(=O)N[C@@H]2CNC[C@H]2NC(=O)c2ccc3[nH]ncc3c2)cc1 — remaining activity (Ribosomal protein S6 kinase alpha-1 (Rps6ka1, Rattus norvegicus, UniProt Q63531); 0.1 µM): 119%
CC1CS(=O)(=O)CCN1/N=C/c1ccc([N+](=O)[O-])o1 (stereo not drawn) — remaining activity (TcPGFS; 200 µM): 6%
NS(=O)(=O)c1ccc(CNc2ccnc(Nc3cccc(CN4CCOCC4)c3)n2)cc1 — remaining activity (MARK2; radiometric; 1 µM): 102%
N#Cc1cccc(Nc2nc3cc(C(=O)O)ccc3c3cncnc23)c1 — remaining activity (HIPK4; radiometric; 1 µM): 35%
CC[C@H](C)[C@H](NC(=O)[C@H](CCC(N)=O)NC(=O)[C@H](CC(C)C)NC(=O)[C@H](CCSC)NC(=O)[C@H](CCCCN)NC(=O)[C@H](CO)NC(=O)[C@H](CO)NC(=O)[C@H](CCSC)NC(=O)[C@H](CC(C)C)NC(=O)[C@H](CC(N)=O)NC(=O)[C@@H](NC(=O)[C@@H](NC(=O)[C@H](CO)NC(=O)[C@H](CC(C)C)NC(=O)[C@H](CS)NC(=O)[C@H](CCCNC(=N)N)NC(=O)[C@H](CC(=O)O)NC(=O)[C@H](Cc1c[nH]c2ccccc12)NC(=O)[C@H](Cc1ccccc1)NC(=O)[C@H](C)NC(=O)[C@H](CCC(=O)O)NC(=O)[C@@H](N)CCCCN)C(C)C)[C@@H](C)CC)C(=O)N[C@@H](CC(N)=O)C(=O)N[C@@H](C)C(=O)O — remaining activity (Cyclin-dependent kinase 5, with p25 (CDK5, Homo sapiens, UniProt Q00535); radiometric; 50 µM, 20 min): 80%
